# Compounds with a hit are over-represented: about 3.9% of the library has one in this group of screens.
# STAT3 act-1 – increases IL-6 driven STAT3 reporter signal. U3A cells, IL-6 STAT3-luciferase reporter, luminescence; 100% = signal with IL-6 EC80 alone. activation (% of control), % at 5.6 µM. 0.91% of 190,000 active;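 active = activation above the screen-wide mean of compound activation plus 3 SD, cut at about 130% in these data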;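 also: 0% = background luminescence of wells with medium and substrate only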
#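 system = STAT3-luciferase reporter U3A cells | reagent = IL-6 stimulus at 33 ng/mL final | timing = 1 h compound pre-exposure, 6 h IL-6 stimulation, 37 °C | measured by = luminescence | evaluation = % activation versus median of IL-6-stimulated wells | control set = IL-6-only wells as 100% reference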
# STAT1 act-1 – STAT1 signaling activation | NIH 3T3 STAT1-luciferase reporter, IFN-gamma, luminescence; 100% = IFN-gamma alone, no compound | activation (% of control), % at 5.5 µM | 2.6% of 200,000 active | AID 932;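 active = activation above the screen-wide mean activation plus 3 SD, cut at about 130% in these data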;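 also: raw ratio to IFN-gamma control signal so 100% means no change and 0% no light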
# STAT1 blocker – inhibitors of IFN-gamma induced STAT1 signaling | NIH 3T3 STAT1-luciferase reporter, luminescence | inhibition, % at 5.5 µM | 0.35% of 200,000 active;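 active = inhibition above a set limit, the mean inhibition across all tested compounds plus 3 SD, cut at about 34% in these data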;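 also: 0% = IFN-gamma with DMSO and 100% = IFN-gamma with 300 µM nifuroxazide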
# APP 5'UTR act – activates APP 5'UTR luciferase reporter. SH-SY5Y APP 5'UTR luciferase reporter, luminescence; zero percent = DMSO vehicle wells. activation, % at 2 µM. 1% of 190,000 active. AID 1276;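 active = activation above a set limit, based on mean plus 3 SD of controls, cut at about 140% in these data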
# Pf gametocyte – inhibitors of late stage P. falciparum gametocyte viability; P. falciparum stage V gametocytes, ATP luminescence, 24 h; inhibition, % at 10.9 µM; 0.065% of 150,000 active; AID 743093;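 active = inhibition above the mean plus 3 SD of compounds within the control limits, set per campaign, cut at about 38% in these data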;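 also: 0% = DMSO wells and 100% = medium only without gametocytes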
# NF-kB neuron act – compounds increasing NF-kB expression in human neuronal cells; NF-kB reporter expression; hits give high values; 1.6% of 190,000 active; fold change at 12.5 µM; in the data active = fold change above about 3.3
# STAT3 act-2 – STAT3 activation, confirmation assay. shares compounds with STAT3 act-1. 64% of 1,200 active. U3A STAT3-luciferase reporter, IL-6 potentiation, luminescence; U3A cells lack STAT1; 100 means same as IL-6 alone. potentiation (% of control), % at 5.7 µM;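 active = percent activation of the STAT3 luciferase reporter above a set limit taken from the earlier primary screen, cut at about 130% in these data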;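 also: 0% = background signal of medium plus substrate and 100% = median of IL-6 with DMSO wells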
# NFkB act STAT3ct – NF-kappaB activation in STAT3 activator counter-screen. shares compounds with STAT3 act-1. human cells, NF-kappaB reporter activation. activation (% of control), % at 5.7 µM. 11% of 1,200 active; in the data active = activation above about 120%;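 also: reporter induced by TNF-alpha stimulation; 100% = median of stimulated DMSO wells and 0% = no signal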
# STAT1 act-2 – activates STAT1, counter-screen to STAT3 activators; shares compounds with STAT3 act-1; AID 1318; 13% of 1,200 active; NIH 3T3 STAT1-luciferase reporter, IFN-gamma, luminescence; activation (% of control), % at 5.7 µM;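 active = activation above the solvent-only control well mean plus 3 SD, set per screening run, cut at about 120% in these data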;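 also: 100% = IFN-gamma with DMSO median signal so 100% means no change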
# The depositor's hits bear a star; . = no result given.
SMILES,STAT3 act-1,STAT1 act-1,STAT1 blocker,APP 5'UTR act,Pf gametocyte,NF-kB neuron act,STAT3 act-2,NFkB act STAT3ct,STAT1 act-2
COc1ccc(C(=O)NCc2nnc(SCC(=O)N3CCCc4ccccc43)o2)cc1OC,101.7,101.0,-4.4,0.4,11.0,0.97,.,.,.
Cc1cc(Br)cc2c1NC(=O)C2(O)CC(=O)c1ccco1 (stereo not given),91.8,100.2,-3.2,5.4,.,0.99,.,.,.
CCOC(=O)c1[nH]c2ccccc2c1NC(=O)c1ccc(S(=O)(=O)N(C)C)cc1,112.4,98.7,1.4,0.1,.,1.4,.,.,.
O=C(Cc1c[nH]c2ccccc12)NCc1ccc2c(c1)OCO2,137.9*,111.2,-12.2,8.2,.,1.2,137.0*,100.3,99.3
O=S(=O)(Nc1cc(Sc2cccc3cccnc23)c(O)c2ccccc12)c1ccccc1,176.3*,96.0,4.5,-74.9,24.3,0.5,148.2*,128.1*,128.4*
CC(C)(C)c1ccc(/C=C/C(=O)N2CCN(c3ncccn3)CC2)cc1,107.8,99.0,1.1,-2.1,4.4,1.04,.,.,.
COc1ccc(C(C)=O)c2c(O)cccc12,149.9*,99.5,0.5,-5.2,.,0.93,147.5*,113.2,119.8
COc1ccc(C2c3[nH]c4ccccc4c3CCN2Cc2cccn2-c2ncccn2)cc1C (stereo not given),136.5*,98.6,-0.6,-12.3,-1.3,0.89,136.4*,103.8,94.1
COc1cc(C=O)ccc1OCc1cccc(Br)c1,104.1,129.5*,-33.6,57.6,-9.4,1.07,.,.,.
Cc1csc(SCC(=O)NC(=O)C2CCCCC2)n1,107.2,106.0,-7.1,139.0*,26.5,1.28,.,.,.
CNC(=O)c1ccc(NC(=O)Nc2ccccc2)cc1,.,.,.,.,5.0,.,.,.,.
Oc1c(Cl)cc(Cl)cc1C1=NNC(c2ccc(Cl)cc2)C1 (stereo not given),152.0*,100.3,-1.1,47.8,.,1.01,147.1*,106.7,98.0
Cc1ccc(C)n1-n1cnc2scc(-c3cccs3)c2c1=O,105.3,101.3,-0.8,-9.2,.,0.83,.,.,.
CN(Cc1cc(=O)[nH]c2ccccc12)C(=O)c1ccccc1,136.2*,104.4,-4.8,31.5,.,1.34,120.7,103.6,111.0
C=CCc1ccc(OCCn2nnc3ccccc32)c(OC)c1,.,.,.,.,3.8,.,.,.,.
Cc1ccc(-c2cc(-c3ccccc3[N+](=O)[O-])[nH]n2)c(O)c1,141.7*,97.7,2.5,131.6,.,4.01*,135.7*,131.1*,94.5
COC(=O)c1sc(S(=O)(=O)Nc2ccc3cn[nH]c3c2)c(C(=O)OC)c1C,147.0*,93.2,7.5,0.6,.,0.88,147.5*,101.2,99.3
Cc1cc(Nc2nc(Cl)c(Cl)cc2Cl)n(-c2ccccc2)n1,142.6*,97.8,2.5,-15.7,.,1.11,122.9,109.2,105.6
Cc1ccccc1OCc1nc(-c2ccc(Br)o2)no1,97.5,110.6,-11.7,16.5,.,1.65,.,.,.
N#Cc1ccccc1N/C=C/C(=O)c1ccc(Cl)cc1,.,.,.,.,-5.1,.,.,.,.
C=CCn1c(=O)c2ccccc2n2c(SCc3nc4ccccc4s3)nnc12,144.2*,110.9,-11.8,50.0,.,1.08,141.8*,122.5*,135.5*
CS(=O)(=O)c1ccc2nc(NC(=O)c3cccs3)sc2c1,53.4,88.0,13.0,116.7,19.3,2.74,.,.,.
Fc1ccccc1C1c2[nH]c3ccccc3c2CCN1CCCn1cccn1 (stereo not given),144.0*,104.3,-6.6,-6.6,-16.4,.,132.6,101.7,93.0
CCN=C(NS(=O)(=O)c1ccc(Br)cc1)c1ccc(Cl)cc1,104.4,99.7,-1.3,-17.7,-17.3,1.55,.,.,.
CCS(=O)(=O)Nc1ccc(C2=NN(S(C)(=O)=O)C(c3cccs3)C2)cc1 (stereo not given),136.7*,112.8,-15.0,4.3,-5.4,1.5,124.8,101.5,102.1
SMILES,STAT3 act-1,STAT1 act-1,STAT1 blocker,APP 5'UTR act,Pf gametocyte,NF-kB neuron act,STAT3 act-2,NFkB act STAT3ct,STAT1 act-2
O=C(Nc1ccc(Cl)cc1)OCc1cn(-c2ccc(Cl)cc2)nn1,100.5,108.9,-9.8,.,2.2,1.45,.,.,.
CC(=O)N=C(N)Sc1nc2ccccc2[nH]1,101.8,134.5*,-37.4,63.2,12.0,2.7,.,.,.
Cc1ccc2nc(-c3ccc(NC(=O)COC(=O)c4ccc(Br)o4)cc3)sc2c1,61.8,141.7*,-45.8,135.6*,.,5.35*,.,.,.
COc1ccc2nc(/N=C(\N)NC(=O)C(C)(C)C)nc(C)c2c1,106.5,129.3*,-32.2,16.1,15.1,0.7,.,.,.
CCCS(=O)(=O)Nc1cccc(-c2nc3cccnc3s2)c1,.,.,.,.,11.4,.,.,.,.
Cc1ccccc1NCc1nc2ccccc2n1C,.,.,.,.,-11.3,.,.,.,.
Cc1cccc(NC(=O)Nc2ccc3c(c2)N(C)C(=O)CS3)n1,94.1,120.1,-22.2,22.4,.,1.64,.,.,.
CC(=O)Nc1ccc2c(c1)nc1n2CCSC1,88.2,97.9,2.3,-1.5,-23.5,1.34,.,.,.
CC1CCCN(Cc2ccc(OCc3ccccc3)cc2)C1 (stereo not given),.,.,.,.,9.9,.,.,.,.
CCN(CC)P(=O)(Nc1ccc(C)cc1Br)c1ccc(N(C)C)cc1NC(=O)c1ccco1 (stereo not given),149.7*,103.0,-4.4,7.6,9.4,0.65,144.2*,103.2,110.8
O=C(Nc1ccc2oc(-c3ccccc3)nc2c1)c1cccs1,90.9,142.7*,-54.9,154.6*,.,2.09,.,.,.
COc1ccc(N=c2oc3ccc(OC)cc3cc2-c2nc3ccccc3[nH]2)cc1,142.7*,127.1,-29.5,4.5,.,2.63,125.2,116.4,119.4
Cc1cc(NC(=O)C2CC2)n(-c2nc3ccccc3s2)n1,160.1*,116.9,-19.8,-9.1,-5.2,1.47,153.9*,108.3,112.3
Cc1ccc(/C=N/NC(=O)CC(=O)NCc2cccnc2)cc1,101.9,92.4,8.5,8.0,15.2,1.06,.,.,.
CN(C)S(=O)(=O)c1ccc(C(=O)Oc2cc(=O)[nH]c3ccccc23)cc1,154.2*,103.4,-3.8,-10.4,-15.1,1.03,123.8,100.5,97.8
Cc1nc(NC(=S)NC(=O)c2cccs2)ccc1Br,148.1*,101.3,-1.4,67.7,-11.2,2.25,173.2*,109.9,114.3

# High-throughput results deposited in PubChem by several laboratories.
